The list is not random: actives were taken first. Their share in the collection is about 1.7%.
CaV13 ICDI inh: Disruptors of the CACNA1D IQ motif to Ca2+-dependent inactivation inhibitor domain association, primary screening, Förster resonance energy transfer in intact living … | inhibition, % at 12.3 µM | 340,000 compounds, 0.098% hits | HEK cells, CFP/YFP FRET ICDI-IQ, plate reader, 10 min; percent FRET-ratio fall versus neutral wells | AID 743397;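 active means mean replicate inhibition of at least 30% and at least 1% of replicates passing that level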;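 further: 0% = median of the neutral control wells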
Cneo AK release: Cryptococcus neoformans cell lysis inducers, primary screen, AK release luminescence, single concentration; C. neoformans lysis, adenylate kinase release luminescence, 4 h; normalised: neutral wells 0, clomiphene wells 100; lysis activity, % at 15 µM; 360,000 compounds, 0.2% hits;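 active means mean lysis activity across replicates of at least 80%, whatever share of replicates individually reach that level; inactive means mean lysis activity below 80%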
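read-out = cell lysis signal | test system = log-phase Cryptococcus neoformans yeast cells | input = cells at 5 × 10^6 per mL | medium = fresh YPD growth medium | signal = luminescent adenylate kinase detection reagent | timing = 4 h at 37 °C static, read 1 h later | dosing = single dose | controls = Clomiphene as positive lysis control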
rRNA inh HTS: reduced GFP signal of wild-type E. coli, primary screen, bacterial rRNA inhibitor project, GFP/RFP fluorescence, OD600, single point | E. coli WT GFP vs humanized-ribosome RFP mutants, 24 h; active compounds read low; DMSO median 0, no signal -100 | GFP signal change (wild-type ribosome), % (test concentration not listed) | 350,000 compounds, 1.6% hits;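 active means significant combined selectivity score with lowered wild-type GFP, culture density cut under 30%, mutant RFP and density less affected; inactive means any of these conditions unmet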
CFTR F508del cor: F508del CFTR correction, initial screen, CFBE line, single point. CFBE cells, YFP halide quenching; stimulated with forskolin plus potentiator P3; % fluorescence drop versus neutral controls. activity (quench increase), % at 7.58 µM. 350,000 compounds, 0.36% hits. AID 720511, 2013;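 active means mean added fluorescence quench of at least 8% versus neutral control, with both replicates also reaching 8%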;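 further: cells transiently co-express mutant CFTR-F508del with the halide-sensitive YFP; corrector assay measuring rescue of mutant channel to the surface after 24 h compound exposure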
Starred values were filed as active, the others as inactive; · = no result given; + = active, no number.

SMILES	CaV13 ICDI inh	Cneo AK release	rRNA inh HTS	CFTR F508del cor
O=C(C[C@@H]1C[C@H]2c3cc(NC(=O)C4CCC4)ccc3O[C@H]2[C@@H](CO)O1)NCc1cccnc1	·	-6	-5	-4
O=C(C[C@@H]1CC[C@H]2[C@@H](COC[C@H](O)CN2Cc2ccccc2)O1)N1CCOCC1	·	6	0	-3
CCOC(=O)N1CCC(C(=O)Nc2ccc(OCC)cc2)CC1	-6	-1	3	9.8*
CCN(CC)S(=O)(=O)c1cccc(-c2n[nH]c(=S)n2/N=C/c2ccc(OC(F)F)cc2)c1	-6	·	-18*	·
O=C(O)c1cccnc1Sc1ccccc1Cl	-5	-1	6	6
COc1cccc(C#Cc2cnc3c(c2)C(=O)N([C@@H](C)CO)C[C@@H](C)[C@H](CN(C)C(C)=O)O3)c1	·	1	0	1
C[C@@H]1CN([C@H](C)CO)S(=O)(=O)c2ccc(-c3ccccc3)cc2O[C@H]1CN(C)Cc1ccccn1	·	1	-43	16*
COCCCN(C(=S)Nc1cc(Cl)cc(Cl)c1)C(C)c1ccccn1 (stereo not drawn)	-2	-1	-39*	0
Cc1nn(-c2ccccc2)c(N)c1N=Nc1cccnc1	-4	·	-22*	1
C[C@H](CO)N1C[C@H](C)[C@H](CN(C)C(=O)Nc2ccc(C(F)(F)F)cc2)Oc2c(NS(=O)(=O)c3ccccc3)cccc2C1=O	·	-3	-3	0
C[C@@H]1CN([C@@H](C)CO)C(=O)c2c(c3ccccc3n2C)-c2ccccc2CO[C@H]1CN(C)Cc1ccncc1	·	-1	1	1
COc1ccc(-c2csc(NC(=O)Cc3cc(OC)c(OC)c(OC)c3)n2)cc1OC	-3	7	4	1
COc1cccc(CN2[C@H](CO)[C@H](c3ccccc3)C23CN(C(=O)C2CCOCC2)C3)c1	·	·	3	2
COc1ccc(C(=O)N2C[C@H]3[C@@H](c4ccccc42)[C@H](CO)N3Cc2ccc(Cl)cc2)cc1	·	13	-26	2
CCOC(=O)C1(CC2CCCCO2)CCN(Cc2nc(C(C)C)cs2)CC1 (stereo not drawn)	6	·	-29*	2
CCOc1ccc(NC(=S)NCc2cccnc2)cc1	1	-2	-20*	-1
C[C@H]1CN([C@@H](C)CO)C(=O)c2cc(C#CC3(O)CCCC3)cnc2O[C@@H]1CN(C)Cc1cccnc1	·	101*	3	-1
CCN(CC)c1ccc2cc(S(=O)(=O)c3ccc(Cl)cc3)c(=O)oc2c1	+	0	15	-3
C[C@H](CO)N1C[C@H](C)[C@H](CN(C)Cc2ccc(C(=O)O)cc2)OCCCC[C@H](C)Oc2ccc(NC(=O)Nc3ccc4c(c3)OCO4)cc2C1=O	·	1	-1	1
CC(C)(C)c1csc(NC(=O)Cc2cccs2)n1	-7	·	-23*	9.7*
COc1ccc(-c2csc(Nc3cccc(C)n3)n2)cc1	-19	-4	-2	4
C[C@@H]1CN([C@H](C)CO)S(=O)(=O)c2ccc(C#Cc3ccccn3)cc2O[C@H]1CN(C)Cc1ccccc1	·	91*	-13	1
COc1ccc(CCN2C(=O)CC(Cc3cccc(C)c3)C2=O)cc1OC (stereo not drawn)	-4	·	-19	0
O=C(CNc1ccc(Cl)cc1)c1ccc(Br)cc1	-3	6	·	-4
COc1ccc(NC(=O)C2CCC(=O)N2)cc1 (stereo not drawn)	-8	1	·	·
SMILES	CaV13 ICDI inh	Cneo AK release	rRNA inh HTS	CFTR F508del cor
C[C@@H]1CN([C@H](C)CO)S(=O)(=O)c2ccc(Br)cc2O[C@@H]1CN(C)CC1CC1	·	-1	-1	0
COc1ccc(-c2cc(C(=O)OCc3ccccn3)c3ccccc3n2)cc1	-7	-14	-34*	-3
Fc1ccc(NC(=S)NCCN2CCOCC2)cc1	-3	·	13	-1
CCn1nc(C)c(NC(=O)CSc2nnc(-c3ccco3)n2C)c1C	·	0	·	·
O=C(CSc1nnc(Cn2c(=O)sc3ccccc32)n1-c1ccccc1)NCc1ccco1	-2	-3	2	10*
O=C(C[C@@H]1CC[C@H]2[C@@H](COC[C@H](O)CN2Cc2ccc(Oc3ccccc3)cc2)O1)Nc1nccs1	·	88*	-47	1
C[C@@H]1CN([C@H](C)CO)C(=O)Cc2cc(NS(=O)(=O)c3ccc(Cl)cc3)ccc2O[C@@H]1CN(C)Cc1ccc(-c2ccccc2)cc1	·	·	4	5
CC(C)c1cc(C(=O)N2CCCC(C(=O)c3ccc4ccccc4c3)C2)on1 (stereo not drawn)	-2	-1	-27	2
CN(C(=O)CSc1nc2c(c(=O)[nH]1)CCCC2)C1CCCCC1	-6	·	-15*	-2
CCOc1cc(/C=N/NC(=O)CCCC(=O)NC2CCCCC2)ccc1O	-15	102*	-8	·
C[C@@H]1CN([C@@H](C)CO)C(=O)c2cc(C#CCN(C)C)cnc2O[C@@H]1CN(C)Cc1ccc(-c2ccccc2)cc1	·	35	5	-4
COc1ccc2c(-c3ccccc3)cc(SCC(=O)N(C)C)nc2c1	5	·	-49*	-5
CN(C)CCCn1c(N)c(S(=O)(=O)c2ccccc2)c2nc3ccccc3nc21	-20	1	-28*	0
Cc1ccc(C(=O)O/N=C(\N)c2ccccn2)cc1	-5	-10	6	-1
COc1ccc(NC(=O)N2C[C@@H](O)COC[C@@H]3O[C@@H](CC(=O)N4CCN(C)CC4)CC[C@H]32)cc1	·	3	5	0
C[C@@H]1CN([C@H](C)CO)C(=O)c2cc(/C=C/c3ccccc3)cnc2O[C@@H]1CN(C)S(C)(=O)=O	·	87*	-1	-2
Cc1ccc(C)c(NC(=O)CSc2c(C)n[nH]c2C)c1	4	0	-55*	0
CCCC#Cc1ccc2c(c1)O[C@@H](CN(C)C(=O)NC(C)C)[C@@H](C)CN([C@@H](C)CO)S2(=O)=O	·	1	1	-3
CCn1cc(C(=O)NCc2cccc(C(F)(F)F)c2)c(=O)c2ccc(C)nc21	-21	-1	-23*	-4
CC1c2ccsc2CCN1C(=O)NC(=O)c1ccc(Cl)cc1 (stereo not drawn)	-5	-7	15	·
CC(C)NC(=O)Nc1ccc2c(c1)CC(=O)N([C@H](C)CO)C[C@@H](C)[C@@H](CN(C)Cc1ccc(Oc3ccccc3)cc1)O2	·	105*	-1	-2
Cc1noc(C)c1S(=O)(=O)Nc1ccc2c(c1)C(=O)N([C@H](C)CO)C[C@@H](C)[C@@H](CN(C)C(=O)c1ccncc1)OCCCC[C@H](C)O2	·	-2	0	1
COc1ccc(CNC(=O)c2cc3c(c(-c4cccc(-c5ccc(C#N)cc5)c4)n2)[C@@H](CCO)N([S@](=O)C(C)(C)C)C3)cc1	·	5	-2	12*
COc1ccc(CN(C)C[C@H]2Oc3ccc(NC(=O)CCCN(C)C)cc3C(=O)N([C@H](C)CO)C[C@H]2C)cc1	·	·	-1	-1
COc1ccc(-c2[nH]ncc2CN2CCCC(C(=O)c3cccc(OC)c3)C2)cc1 (stereo not drawn)	-5	2	6	-1

Screening results as filed in PubChem.
